Data as given in ChEMBL document CHEMBL4513216, “Probing the Open Global Health Chemical Diversity Library for Multistage-Active Starting Points for Next-Generation Antimalarials” (ACS Infect Dis, 2020).

Experiment: Toxicity liver stage against HepG2, at 10uM
Type: cell-based
Design: test concentration 10 uM, cell line HepG2-A16-CD81EGFP
Settings: human, HepG2-A16-CD81EGFP cells; read-out: INHIBITION
Summary of the method: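 Uninfected HepG2-A16-CD81EGFP cells, 3 × 10^3 per well, 1536-well, plated on prespotted compound at 10 μM final, parasite-free screening media added to match infected plates; puromycin 10 μM positive, DMSO 0.5% negative; run in parallel with 48 h PbLuc assay at 37 °C, 5% CO2; viability by CellTiter-Glo luminescence, normalized to controls.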

Row | SMILES | cytotoxicity at 10 µM [%]
1 | Cc1occc(=O)c1OCC(=O)N1CCc2ccccc2C1 | -0.765
2 | COCC1CN(S(=O)(=O)c2ccc(C)cc2)Cc2c1cnn2C (stereo not given) | -5.37
3 | CCC1(CO)CCN(C(=O)c2cc(COc3ccccc3F)[nH]n2)CC1 | 4.45
4 | c1ccc(-c2nccc(CNC3CCc4ncnn4C3)n2)cc1 (stereo not given) | 0.787
5 | CCn1c(C)nnc1SCCNc1nc(C)nc2c1cnn2C | 7.9
6 | NC(=O)c1cc(-c2cccc(C(=O)O)c2)cs1 | 2.77
7 | Clc1ccccc1-c1nnc(CN2CCCC2Cn2cncn2)o1 (stereo not given) | -9.03
8 | Fc1ccc(-c2nnc(CN3CCCC3Cn3cccn3)o2)cc1 (stereo not given) | -5.65
9 | O=S(=O)(C1CC1)N1CCC2(CCCN(Cc3ccccn3)C2)CC1 | 5.97
10 | Nc1c(Cl)cnn1C1CCN(Cc2ccccc2)C1 (stereo not given) | 0.648
11 | O=C(Nc1cccnc1-n1cncn1)N(C1CCCC1)C1CC1 | -10.9
12 | CC(C)(C)c1cn2nc(N3CCOC(Cn4cncn4)C3)sc2n1 (stereo not given) | -2.63
13 | COc1ccc(CN(C)c2ccc(-c3nccn3C)nn2)cc1OC | -3.32
14 | Cn1cc(NC(=O)C2CC(=O)N(c3n[nH]c4cccc(F)c34)C2)cn1 (stereo not given) | 4.59
15 | Cc1cccc(CN2C[C@@H]3OCCN(S(=O)(=O)N(C)C)[C@@H]3C2)n1 | 11.2
16 | CC(O)c1cn(Cc2ccc(F)cc2)nn1 (stereo not given) | 4.78
17 | CC(C)(C)OC(=O)N1CC(CC(=O)NCc2ccsc2)C1 | 5.18
18 | Cc1nc(N)nc(N2CCOc3ccc(CO)cc3C2)c1C | 4.23
19 | Cc1cnccc1CNCc1ccc(OC23CCCN(CC2)C3)cc1 (stereo not given) | -12.3
20 | Cc1nc(-c2cccc(C(=O)O)c2)cc(C2CCCN(C(C)C)C2)n1 (stereo not given) | -7.44
21 | Cn1cc(CN2CCc3c(nnn3C)C2COCc2ccccc2)cn1 (stereo not given) | -126
22 | O=C(NCCC(O)c1ccco1)c1ccccc1Br (stereo not given) | 0.957
23 | CN1[C@@H](c2ccccc2)[C@@H](C(=O)NCc2ccccn2)C[C@@]1(C)C(=O)O | -3.8
24 | O=C(NCC1CCOC1)c1cc(-c2ccccc2Cl)[nH]n1 (stereo not given) | -3.11
25 | Cc1csc(N2CCN(CCCN3CCCC3=O)CC2)n1 | 3.92
26 | Cc1ccc(-c2nc(CNC3CCc4ncnn4C3)no2)cc1 (stereo not given) | -1.43
27 | Cc1nc(C2CCCN(C(=O)COCc3ccccc3Cl)C2)no1 (stereo not given) | 5.8
28 | COC(=O)C1=C(C)N=C2SCC(=O)N2C1c1cnn(C)c1C (stereo not given) | 4.01

Row | SMILES | cytotoxicity at 10 µM [%]
29 | Cc1cc(C)nc(CN(C)C(=O)C(c2cccnc2)N2CCCC2)c1 (stereo not given) | -45.4
30 | COCCN1CCCC(c2nccnc2-c2cccc(Cl)c2)C1 (stereo not given) | 3.99
31 | CC(C)C(C)(CNC(=O)OC(C)(C)C)NC(=O)c1cnccn1 (stereo not given) | -6.62
32 | Cc1cnc(C)c(N2CCN(Cc3ccc(-c4cc[nH]n4)o3)CC2)n1 | -5.01
33 | C=C(C)CN1CCC(Nc2nc(C)ns2)CC1 | -8.39
34 | CC(C)CCN1CCN(CC(=O)Nc2ccc3nsnc3c2)CC1 | -0.216
35 | CS(=O)(=O)NCC1CCCN(C(=O)c2ccc(F)c(F)c2)C1 (stereo not given) | -10.3
36 | N#Cc1cccc(CN2CCN(C(=O)C3CCC3)[C@@H]3CS(=O)(=O)C[C@@H]32)c1 | -3.49
37 | COC(=O)c1cccc(NCC(=O)NC(N)=O)c1 | 6.88
38 | Cc1nccn1-c1cc(CNS(=O)(=O)N2CCCC(C)C2)ccn1 (stereo not given) | -2.42
39 | CC(c1ccon1)N(C)C(=O)C1CCN(CC(N)=O)CC1 (stereo not given) | -4.83
40 | CC(CN1CCCC1=O)NC(=O)c1cc(=O)[nH]c2ccc(Cl)cc12 (stereo not given) | -7.14
41 | Cn1cc(CN2CCCC3(CCN(c4nncs4)C3)C2)cn1 (stereo not given) | 5.41
42 | CC(C)=CCC1(CO)CCCN(S(=O)(=O)N2CCCC2)C1 (stereo not given) | -3.38
43 | CN(Cc1noc2c1CCCC2)C(=O)Cn1cnc2ccccc2c1=O | -52.4
44 | N#Cc1ccnc(N2CCN(CC(O)c3ccc(F)c(F)c3)CC2)c1 (stereo not given) | 2.8
45 | CSc1nc(N)c2c(n1)N=C1COC(=O)C1C2c1cccc(O)c1 (stereo not given) | 32.8
46 | CCOc1ccc(NC(C)=O)cc1S(=O)(=O)Nc1nccs1 | -8.2
47 | Cc1ncsc1CCN(C)C(=O)CN1CC2(CCCC2)CC1=O | 2.19
48 | Cc1oncc1C(=O)N1CCc2ncnc(-c3cnn(C)c3)c2CC1 | 7.07
49 | Cc1cc(Nc2cnccn2)cc(C2CCCN2)n1 (stereo not given) | 2.54
50 | Cc1nc(CN2CCCCC2Cn2cccn2)nc2ccccc12 (stereo not given) | -41.5
51 | CNc1cc(C2CN(C(=O)c3cnn(C)c3)CCO2)nc(C)n1 (stereo not given) | -5.42
52 | c1cc(CN2CCO[C@H]3[C@H](OCC4CCOCC4)CC[C@@H]32)co1 | -117
53 | Cc1nc(CNC(=O)N(CCCO)C2CCc3ccccc32)oc1C (stereo not given) | -13.5
54 | CC(C)(C)c1cc(NC(=O)C2COCCO2)n(-c2ccccn2)n1 (stereo not given) | -3.49
55 | CC(C)CN1Cc2c(C(=O)N(C)C)ncn2-c2ccccc2S1(=O)=O | 3.63
